In the library only some 1.4% were active in any assay of this set; here they are far more common.
NR1D1 modulator: modulates human Rev-erb alpha binding to DNA; P20393; Rev-erbα–FITC-DNA binding, fluorescence polarization, 90 min; activity, % at 10 µM; 370,000 tested, 0.79% active; AID 1259318;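 active = activity above about 14%, limit read from the data; passing the limit was not always enough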
Target sequence (P20393 whole entry, looked up): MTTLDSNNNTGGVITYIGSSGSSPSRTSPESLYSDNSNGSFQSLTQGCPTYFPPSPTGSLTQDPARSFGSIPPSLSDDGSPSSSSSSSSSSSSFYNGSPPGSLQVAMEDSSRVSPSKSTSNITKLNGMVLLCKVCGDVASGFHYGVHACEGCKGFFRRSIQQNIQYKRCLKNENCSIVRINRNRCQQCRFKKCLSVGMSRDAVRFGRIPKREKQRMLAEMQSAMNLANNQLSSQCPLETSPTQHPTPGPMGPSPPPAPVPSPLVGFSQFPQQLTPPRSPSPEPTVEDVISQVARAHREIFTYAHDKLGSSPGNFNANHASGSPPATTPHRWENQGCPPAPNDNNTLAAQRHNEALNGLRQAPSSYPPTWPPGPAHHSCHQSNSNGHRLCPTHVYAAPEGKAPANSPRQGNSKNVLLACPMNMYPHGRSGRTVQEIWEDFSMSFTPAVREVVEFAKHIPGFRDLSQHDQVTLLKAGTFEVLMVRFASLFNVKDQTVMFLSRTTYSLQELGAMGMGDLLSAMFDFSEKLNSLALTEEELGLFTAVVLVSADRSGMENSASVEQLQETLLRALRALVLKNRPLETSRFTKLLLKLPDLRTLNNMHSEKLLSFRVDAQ
PG9 binder: PG9 antibody binding by small molecule; TR-FRET gp120-PG9 antibody binding; inhibition, % at 6.7 µM; 360,000 tested, 0.43% active; AID 624416; in the data active = inhibition above about 8.5%
NR2E3 ag-1: human photoreceptor-specific nuclear receptor agonism | inhibition of corepressor binding, % at 3.98 µM | AID 602229 | CHO-S Gal4-NCOR/VP16-NR2E3 two-hybrid, luciferase | 360,000 tested, 0.35% active;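 active = inhibition above the mean of all tested compounds plus 3 SD, cut at about 70% in these data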;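 also: higher means lower luciferase signal from less NR2E3 corepressor binding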
NR2E3 ag-2: agonists of human nuclear receptor NR2E3 | 320,000 tested, 0.12% active | inhibition of corepressor binding, % at 4.78 µM | GST-NR2E3/biotin-RetCOR TR-FRET, 1536-well | Q9Y5X4;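 active = percent inhibition above the cutoff of mean plus 3 SD of all tested compounds, set per screening campaign, cut at about 20% in these data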
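Material – GST-tagged NR2E3 plus biotinylated RetCOR corepressor · Quantity – NR2E3 fusion 1.35 nM · Times – 5 h incubation at 4 °C · Medium – pH 7.5 Tris-based buffer · Technique – TR-FRET, Eu(K)-anti-GST donor, streptavidin-D2 acceptor, ex 340, em 617/671 nm · Benchmarks – high control biotin, low control 0.6% DMSO · Format – 1536-well plates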
NR2E3 ag confirm: NR2E3 agonism confirmed in two-hybrid assay; shares compounds with NR2E3 ag-1; CHO-S mammalian two-hybrid NR2E3-NCOR, luciferase luminescence; inhibition, % at 3.98 µM; 2,300 tested, 51% active; AID 624378;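 active = average inhibition above a cutoff equal to the mean inhibition of all tested compounds plus one SD, cut at about 70% in these data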
GAL4-VP16 luc: counter-screen for NR2E3 agonists: GAL4-VP16 reporter inhibitors; 2,300 tested, 29% active; CHO-S GAL4-VP16 luciferase reporter, luminescence; inhibition, % at 3.98 µM; AID 624379; shares compounds with NR2E3 ag-1;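 active = mean inhibition above a cutoff equal to the average over all tested compounds plus one standard deviation, cut at about 70% in these data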;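 also: luciferase from a UAS reporter driven by GAL4-VP16 transactivation; higher means less reporter light so more repression of VP16 activity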
Numbers stand for hits; – = inactive; · = not tested or not shown.

SMILES	NR1D1 modulator	PG9 binder	NR2E3 ag-1	NR2E3 ag-2	NR2E3 ag confirm	GAL4-VP16 luc
Cn1ccc(-c2ccccc2)c(C#N)c1=O	–	–	–	–	·	·
O=C(O)CCCN1CCC(O[C@@H](c2ccc(Cl)cc2)c2ccccn2)CC1	–	·	·	·	·	·
COc1cccc(CC(=O)N(Cc2ccccc2)c2ccccc2C(=O)Nc2cc(OC)ccc2OC)c1	–	·	·	·	·	·
O=C(CSc1ccc(-c2ccc(F)cc2)nn1)N1CCCc2ccccc21	–	–	–	–	–	–
Cc1ccc(C(=O)/C=C/c2c[nH]c3ccccc23)cc1	–	–	–	–	·	·
O=C(NCCNc1ccnc2cc(Cl)ccc12)c1ccccc1F	–	–	–	–	–	–
NC(=O)c1nn(-c2ccccc2)nc1NC(=O)CSc1nnnn1-c1ccc(Cl)cc1	–	–	92	–	97	–
CCOC(=O)c1cnc(-n2nc(C)cc2C)nc1NCc1ccccc1	–	–	93.5	–	–	–
Nc1ccn([C@@H]2O[C@H](C(=O)N[C@H](Cc3ccccc3)C(=O)N3CCN(C(=O)N4CCCCC4)CC3)[C@@H](O)[C@H]2O)c(=O)n1	–	–	·	·	·	·
COc1cc(OC)nc(-n2ncc(Br)c(Br)c2=O)n1	–	–	74	–	97	–
COc1ccc2nc(C)cc(SCC(=O)NNC(=O)COc3ccc(C)cc3)c2c1	–	–	–	–	·	·
c1ccc(CCn2cccc2)nc1	–	–	–	·	·	·
CC(C)(C)OC(=O)NCc1ccc(CNC(=O)c2nc[nH]c2C(=O)NCc2ccc(CNC(=O)OC(C)(C)C)cc2)cc1	–	–	–	·	·	·
Cc1nn(-c2ccccc2Cl)c(Cl)c1/C=N/Nc1nc2ccccc2s1	–	–	–	–	77	–
COc1ccc(S(=O)(=O)Nc2ccccc2C(=O)Nc2nc(-c3ccc(F)cc3)cs2)cc1OC	–	–	–	–	97	83
COc1ccc(OC)c(C2C=C(C34CC5CC(CC(C5)C3)C4)NC(=S)N2)c1 (stereo not drawn)	–	–	–	–	–	–
O=C(CSc1nnnn1-c1ccc(O)cc1)Nc1ccc(N2CCOCC2)c(Cl)c1	–	–	98	–	98	–
COc1ccc(-c2csc(NC(=O)c3ccccc3NS(=O)(=O)c3ccc(C)cc3)n2)cc1	–	–	95	–	98	85
COC(=O)C1CN(Cc2cn(Cc3ccccc3)nn2)CCS(=O)(=O)N1Cc1ccc(C)cc1 (stereo not drawn)	–	·	·	·	·	·
COc1cccc(NC(=O)C2(C)CCN2C(=O)Cc2ccc(C(C)C)cc2)c1 (stereo not drawn)	–	–	–	·	·	·
COc1ccc(C(=O)OCc2cc(=O)oc3cc(C)ccc23)cc1S(=O)(=O)N1CCOCC1	–	–	–	·	·	·
Cn1ncc(S(=O)(=O)Cc2ccccc2)c(Cl)c1=O	–	–	–	–	–	–
Cc1ccc(/C=C2\SC(=S)N(CCCC(=O)Nc3ccccn3)C2=O)cc1	–	–	–	–	–	93
COCCN1CCC(CNCc2cn[nH]c2-c2ccc(C)c(C)c2)C1 (stereo not drawn)	–	–	–	–	·	·
Cn1nnnc1Sc1ncnc2scc(-c3ccc(Br)cc3)c12	–	–	–	·	–	–
SMILES	NR1D1 modulator	PG9 binder	NR2E3 ag-1	NR2E3 ag-2	NR2E3 ag confirm	GAL4-VP16 luc
CC(C)CCCCCCCCCCCCC(=O)NCC(=O)NC1C(O)C(O)C(Nc2ncnc3nc[nH]c23)OC1C(O)CO (stereo not drawn)	·	·	100	·	100	101
Cc1ccc(NC(=O)Nc2ccc3c(c2)[C@]2(CC(=O)N(CC(C)C)C2c2ccccc2)C(=O)N3C)cc1Cl (stereo partly drawn)	–	·	·	·	·	·
CO[C@H]1CN(C)C(=O)c2cc(NC(=O)c3cc(C)on3)ccc2OC[C@@H](C)N(C(=O)C2CC2)C[C@H]1C	–	–	·	·	·	·
O=C1NC(=S)SC1=Cc1ccccc1Cl	–	–	–	·	79	73
CCOC(=O)Cn1c(=O)c(-c2ccccc2N)nc2ccccc21	–	–	–	–	·	·
CC1(C(=O)NCc2ccccc2)CCC(=O)N1CCOc1ccccc1 (stereo not drawn)	–	–	–	·	·	·
Cc1cc(-c2nnc(SCC(=O)Nc3ccccc3C(F)(F)F)o2)c(C)n1-c1ccccc1	–	–	–	–	–	–
Cc1ccc(NS(=O)(=O)c2ccc(-n3cccn3)cc2)c(C)c1	–	–	–	–	·	·
COCCCNC(=O)C[C@H]1C[C@@]2(C(=O)OC)C(=C[C@H](C(C)(C)C)O[C@@H]2C)N(Cc2ccco2)C1=O	–	·	·	·	·	·
CC(=O)N1CCCc2ccc(NS(=O)(=O)c3ccc(C)c(C)c3)cc21	–	–	–	–	–	–
CN(Cc1ccc(Cl)c(Cl)c1)C(=O)c1cccc(S(=O)(=O)N2CCN(Cc3ccccc3)CC2)c1	–	–	–	–	–	–
Cn1nnnc1Sc1ncnc2scc(-c3cccc4ccccc34)c12	–	–	–	·	–	–
COc1ccc(C(CCOC(=O)Oc2ccccc2)c2cc(OC)cc(OC)c2)cc1 (stereo not drawn)	–	·	·	·	·	·
O=C(CN1C(=O)c2ccccc2S1(=O)=O)c1ccc2c(c1)OCCCO2	–	–	97.4	–	93.9	89.0
O=C(Nc1ccc(O)c(-c2nc3ccccc3s2)c1)c1cc(=O)c2ccccc2o1	–	–	–	–	·	·
COc1cc(C2C(C(C)=O)=C(O)C(=O)N2CCN(C)C)ccc1O (stereo not drawn)	–	–	–	–	·	·
O=C(CCCN1C(=O)S/C(=C\C=C\c2ccccc2)C1=O)Nc1ccc(O)cc1	–	–	–	–	–	–
O=C(CN1C(=O)c2ccccc2S1(=O)=O)c1ccc2c(c1)OCCO2	–	–	–	–	84.8	–
C[C@H]1COc2cc(Br)ccc2S(=O)(=O)N1Cc1cn(CCC2OCCO2)nn1	–	·	·	·	·	·
CC1(C(=O)NS(=O)(=O)c2ccc3ccccc3c2)CCN1C(=O)Cc1ccc(-c2ccccc2)cc1 (stereo not drawn)	–	–	–	·	–	–
CC1CCN(C(=O)C2CCCN(C(=O)c3ccc4c(c3)NC(=O)CS4)C2)CC1 (stereo not drawn)	–	·	·	·	·	·
COC(=O)[C@]12C[C@H](CC(=O)NCCC(C)C)C(=O)N(Cc3ccco3)C1=C[C@H](COCc1ccccc1)O[C@@H]2C	–	·	·	·	·	·
O=C1/C(=C\c2cccc([N+](=O)[O-])c2O)SC(=S)N1Cc1ccccc1	–	–	–	–	·	·
C=C1C(=O)C=C[C@]2(C)C[C@@H]3OC(=O)[C@](C)(O)[C@H]3C[C@@H]12	–	–	–	–	–	–
COc1cccc(CN(C)C(=O)c2cc(COc3ccc(-n4cncn4)cc3)on2)c1	–	–	–	–	–	–
Cc1ccc(NS(=O)(=O)c2ccc(-n3cccn3)cc2)cc1F	–	–	–	–	–	–
COc1cccc(N2CCN(C(=O)c3ccc(CS(=O)c4ccccc4Cl)o3)CC2)c1 (stereo not drawn)	–	–	–	–	–	–
